Source: ChEMBL document CHEMBL4513216, “Probing the Open Global Health Chemical Diversity Library for Multistage-Active Starting Points for Next-Generation Antimalarials” (ACS Infect Dis, 2020)

Experiment: Toxicity liver stage against HepG2, at 10uM
Format: cell-based
Set-up: test concentration 10 uM, cell line HepG2-A16-CD81EGFP
Details: human, HepG2-A16-CD81EGFP cells; read-out: INHIBITION
Procedure, shortened: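 Uninfected HepG2-A16-CD81EGFP cells, 3 × 10^3 per well, 1536-well, plated on prespotted compound at 10 μM final, parasite-free screening media added to match infected plates; puromycin 10 μM positive, DMSO 0.5% negative; run in parallel with 48 h PbLuc assay at 37 °C, 5% CO2; viability by CellTiter-Glo luminescence, normalized to controls.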

SMILES	cytotoxicity at 10 µM [%]
COc1ccc(CNC2CCc3ncnn3C2)cc1OCCCC#N (centres undefined)	-5.45
Cc1ccccc1-n1cc(-c2ccnc(N[C@@H](CO)C(C)C)n2)cn1	-3.39
O=C(NCCCn1cccn1)c1nnc2ccccc2n1	0.14
O=C([C@@H]1COC[C@H]2CN(C3CCCC3)C[C@H]21)N1CCCCO1	-1.11
CC(C)c1nc(CN2CCCN(Cc3nccn3C)CC2)no1	1.13
CCOCCC1(CNC(=O)c2ccncc2Cl)CCC1	5.38
Cc1cccc(CN2CCCC(O)(CNCCc3c[nH]cn3)C2=O)c1 (centres undefined)	1.31
Cc1nccc([C@H]2C[C@@H]3CCN(Cc4ccco4)C[C@H]3O2)n1	-1.03
CC(C)(C)c1ccc2c(c1)CCN2C(=O)c1[nH]c(=O)[nH]c(=O)c1N	7.22
Fc1cccc(-c2nnn3c2COC(CNCc2ccsc2)C3)c1 (centres undefined)	-1.52
CC(C)(C)c1n[nH]c(C2CN(C(=O)CCCn3cccn3)CCO2)n1 (centres undefined)	-0.839
CC(C)N1CCC(NC(=O)c2cn(-c3ccc(F)cc3)nn2)C1 (centres undefined)	-5.05
O=C1C(Sc2nnnn2C2CC2)CCN1c1ccccc1Cl (centres undefined)	2.4
c1ccc(C(OCCNC2CCc3ncnn3C2)c2ccccc2)cc1 (centres undefined)	-18.4
COc1cccc(OCC(=O)N2CCC3(CC2)[C@H](O)C[C@@H]3OC)c1	0.866
O=C(NCCn1ccnc1)C1COCC(=O)N1Cc1ccccc1 (centres undefined)	8.19
CN(Cc1ccccc1)CC(O)Cn1cnc2cc(F)ccc2c1=O (centres undefined)	-5.28
CC(C)Oc1ccccc1-c1cc(CN)ccc1F	-2.69
CCc1nc(CN(C)C2CCN(CCC(=O)N3CCCCC3)C2)no1 (centres undefined)	-13.4
Cc1ccccc1C(CC(=O)NCc1nnc(N)s1)c1ccccc1 (centres undefined)	13.6
CNC(=O)c1ccc(C2CN(CC(=O)N(C)C)CCO2)nc1 (centres undefined)	7.15
OCCCc1nncn1-c1cccc(C(F)(F)F)c1	6.74

SMILES	cytotoxicity at 10 µM [%]
CC(C)(NCCOc1ccc(CC#N)cc1)c1nccs1	-3.25
COC(=O)C(c1cc(F)ccc1F)N(C)C(=O)c1csnn1 (centres undefined)	0.144
CCN(CC)CCn1cnc(-c2ccccc2)c1-c1cnn(CC)c1	3.37
COCCn1c(=O)n(Cc2ccccc2C)c2cc(C(=O)O)ccc21	-1.79
CC(c1ccc(S(C)(=O)=O)cc1)N(C)C(=O)c1ccccc1I (centres undefined)	11.1
CC(NC(=O)CSCC#N)c1ccc(Cl)cc1 (centres undefined)	-2.13
Cc1nc(C2CCN(S(=O)(=O)c3ccc4c(c3)CCO4)CC2)n[nH]1	-8.91
Cn1nccc1C1CCN(CC(=O)NCC2CC2)CC1	-9.38
CC(=O)Nc1nc2c(s1)C1(CCN(C)CC1)Nc1ccccc1S2	-14.5
CC(C(=O)NCCOc1cccc(Cl)c1)n1cncn1 (centres undefined)	-3.53
O=C(O)CC[C@@H]1CN(c2ncccc2F)CC[C@@H]1N1CCOCC1	-9.11
Cc1occc1C(=O)N1C[C@@H](C(=O)N2CCCCO2)C[C@H]2OCC[C@H]21	12.1
Cc1cnc(C(=O)N2CCN3C[C@H](OCc4cccnc4)C[C@H]3C2)cn1	-59.7
CC(Cn1cccn1)NC(=O)N1CCN(Cc2ccsc2)CC1 (centres undefined)	-11.6
Cn1nc2c(cc1=O)CN(CCc1nc3ccccc3c(=O)[nH]1)CC2	-10.9
Cc1c(NCCCOc2cccc(C#N)c2)cccc1C(N)=O	-0.572
Cc1nc2c(c(=O)n1C)CCN(C(=O)CCc1ccccn1)CC2	14
Cc1cc(C(F)(F)F)nn1C(C)C(=O)Nc1ccncc1 (centres undefined)	3.1
O=C(C1CCC1)N1CCC(c2ncc3c(n2)CCNC3)CC1	-25.1
CN1[C@H](CN2CCCC2)C[C@@H]2CN(C(=O)c3ccsc3)CC[C@@H]21	0.847
Cc1noc(C)c1CNC(=O)Nc1ccc(N2CCOC(C)C2)cc1 (centres undefined)	-2.35
CS(=O)(=O)N1CCC(C(=O)NC(Cc2ccsc2)c2cccnc2)CC1 (centres undefined)	-12.5

SMILES	cytotoxicity at 10 µM [%]
CN(C)[C@@H]1CCN(C(=O)Cc2ccc(F)cc2)[C@H]1Cc1ccncc1	-84.7
CC(C(=O)NCc1ccnc(N2CCCC2)c1)n1cccn1 (centres undefined)	0.309
Cc1oncc1C(=O)N1C[C@H]2CCCC(N(C)Cc3cccs3)[C@H]2C1 (some centres undefined)	18.8
CCC(O)(CNCc1cc[nH]n1)c1ccc(Br)cc1 (centres undefined)	2.69
Cc1nc(C2CCCN2CC(=O)N(C)Cc2ccsc2)no1 (centres undefined)	-8.21
CCNC(=O)COc1ccc(C(=O)NC(C)CCc2ccco2)cc1 (centres undefined)	12.2
O=C(Cc1ccccc1O)NC1CCCN(c2ccccc2F)C1=O (centres undefined)	-13.7
Cc1nnc2ccc(OCCNS(=O)(=O)c3cccs3)nn12	-12.1
O=C1CCN(C(=O)NCCCc2ccc(Cl)cc2Cl)CCN1	-2.37
COCc1noc(CN2C[C@H](C3CC3)[C@@H](N(C)C)C2)n1	1.31
Cn1cc(C(O)CNC(=O)c2sccc2OC(F)F)cn1 (centres undefined)	0.606
CC1CCN(C(=O)c2cc(NC(=O)c3ccccc3)n(C)n2)CC1	5.17
CC(C)NC(=O)[C@@H]1CN(Cc2nccs2)C[C@H]2OCC[C@H]21	-93.5
CS(=O)(=O)c1nccn1Cc1ccc(C(N)=O)cc1	6.77
NC(=O)C1CCN(C(=O)c2ccccc2OCc2ccncc2)CC1	1.02
CNC(=O)C(C)S(=O)(=O)Cc1csc(-c2cccs2)n1 (centres undefined)	-11.9
CNS(=O)(=O)c1cccc(CNc2ccc(C(F)(F)F)nn2)c1	-11.4
O=C(NCC(=O)N1CCCc2ccccc21)c1c(O)cc(F)cc1F	28.6
Cn1cc(NC(=O)N2CCN(Cc3cscn3)CC2)ccc1=O	3.67
COc1ccc(-c2nc(CN3CC(n4cccn4)C3)no2)cc1	-3.08
Cc1cc(C)n(CC2CCCN2Cc2nc(N)c3ccccc3n2)n1 (centres undefined)	-11.7
CN1CC(=O)N(c2ccccc2)CC12CCN(CC1CCOCC1)C2 (centres undefined)	4.22

SMILES	cytotoxicity at 10 µM [%]
O=C(CCCn1cncn1)NC1CCc2nccn2C1 (centres undefined)	2.03
CCN(C(=O)CN1CCC(c2cc3ccccc3[nH]2)CC1)C1CC1	0.99
COc1cc(Br)c(CNC2CCCNC2=O)cc1OC (centres undefined)	1.93
CCCNC(=O)CCNC(=O)c1ccccc1N1CCOCC1	0.321
Cc1nnc(CN2CCCC2c2ccc3c(c2)OCCO3)n1C (centres undefined)	-0.379
COc1ccccc1[C@@H]1CN(Cc2cnn(C)c2C)C[C@H]1C(=O)O	-3.53
Cc1cc(C)n(CC2CN(Cc3cc(C)on3)CCO2)n1 (centres undefined)	-9.71
COc1ccc(CN2C[C@@H]3CN(Cc4ccncc4)C[C@@H]3C2=O)cc1	-3.86
Cc1ccc(C(=O)N2CC3(CCNCC3)c3cc(Cl)ccc32)cn1	1.61
Cc1c(C(=O)NC2CCCOc3cc(Cl)ccc32)cnn1C (centres undefined)	-0.572
CN(C)c1ccc(C(=O)Nc2ccn(CC(N)=O)n2)cn1	-5.75
COc1ccc(-c2nc(C#N)c(N(C)C)o2)cc1S(=O)(=O)N(C)C	-7.19
CN(Cc1ccsc1)C(=O)Nc1ccc(S(C)(=O)=O)cc1	-4.77
CC(C)(C)c1nc(CN2CCOC(Cn3cncn3)C2)cs1 (centres undefined)	-7.2
N#Cc1ccc(C(=O)N2CCC3(CC2)CC3)cc1	3.56
CC(C)CCc1nc(CNCC2CCCN2c2cccnn2)cs1 (centres undefined)	-10.7
Fc1cccc(-n2cc(CN3CCCCC3CCn3ccnc3)cn2)c1 (centres undefined)	-8.55
CNS(=O)(=O)CC(=O)N(Cc1ccccc1)c1ccc(C)cc1	2.53
CCc1csc(C2CCCN(C(=O)c3cnc[nH]3)C2)n1 (centres undefined)	1.78
COc1ccc2c(c1)OCC(CNC(=O)c1cc[nH]c1C)C2 (centres undefined)	3.34
CCc1nc(C)c(C(=O)N2CCNCC2C(=O)Nc2ccc(C)nc2)o1 (centres undefined)	-4
COc1cc(CNc2nncs2)cc(OC)c1OC	18.7

SMILES	cytotoxicity at 10 µM [%]
CNC(=O)CN1CCC(NC(=O)Cc2ccc3c(c2)OCCO3)CC1	-18.3
Cc1ccc(-c2noc(CN3CCC(c4ccn[nH]4)CC3)n2)cc1	12.6
CCN(C)c1ncnc2c1CCN(C(=O)Cc1ccccn1)CC2	-3.26
CN1N=C(C(=O)N(Cc2ccco2)C2CC2)CCC1=O	-2.62
CN(C)C(=O)[C@H]1C[C@@H]2CCN(Cc3ccncc3)C[C@H]2O1	0.866
CCCN(Cc1cnn(C)c1)S(=O)(=O)c1cc(C)cc(F)c1	16.2
Cn1cc(C[C@H]2[C@H](N3CCOCC3)CCN2c2ncc(F)cn2)cn1	7.23
C[C@@H]1CN(CCC(=O)NCc2ccccc2Cl)CC[C@@]1(O)C1CCC1	-3.21
CC(C)CN1CCC2(C1)CN(S(=O)(=O)c1cn(C)cn1)C2	-116
Cn1cc(CN2CCCC(CCc3ccc(F)c(F)c3)C2)cn1 (centres undefined)	-6.6
Cc1ccc(C(=O)NS(=O)(=O)c2c(Cl)cccc2Cl)c(=O)[nH]1	-0.855
CCn1nc(CC(C)C)cc1C(=O)NCCCN1CCOCC1	1.6
CCCC(NC(=O)c1cscc1C)c1nnn[nH]1 (centres undefined)	19.5
CCn1c(CN(C)Cc2csc(C)n2)nc2cc(F)ccc21	-47
CSCC(CCO)NC(=O)Nc1cccc(Br)c1C (centres undefined)	-3.7
O=C(C[S+]([O-])Cc1csc(C2CCCC2)n1)Nc1ccccc1 (centres undefined)	-42.3
CC(C)NC(=O)N1CCC(c2nnc3n2CCNC3)CC1	10.4
Cn1ccnc1C(O)c1ccccc1N1CCN(Cc2cccs2)CC1 (centres undefined)	5.03
O=C(CN1CCCC(c2ccc(C(=O)O)cc2)C1)NC1CC1 (centres undefined)	-9.87
N#Cc1ccc(OC[C@]23COC[C@H]2CN(Cc2ccoc2)C3)nc1	-0.762
COC(=O)c1ccc(NC(=O)CCc2ccco2)cc1	-10.5
